High-throughput results: PubChem, SRMLSC
Lung fibro prol = antiproliferative effect on LL 47 fibroblasts – human, LL 47 cells, CellTiter-Glo luminescence, primary screen | LL 47 human lung fibroblast viability, ATP luminescence; stronger effect = lower value | viability, % at 10 µM | 85,000 compounds, 1.1% hits | AID 719, 2007;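 active means viability at or below 50% in the single dose screen; inactive means viability above 50%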;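 further: compound exposure lasted 72 h before the ATP readout; 100% = median luminescence of untreated cell-only wells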
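test system = LL 47 human lung fibroblasts | amount = 1,150 fibroblasts seeded per well | medium = 15% FBS in IMEM | times = overnight cell rest, 72 h compound treatment at 37 °C | measured by = CellTiter-Glo luminescence measuring cellular ATP | read-out = viability percentage against median untreated-cell control | benchmarks = cell-only wells, no compound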
HUVEC inhibit = inhibitors of HUVEC proliferation, primary screen, cell-based, 384-well | AID 648, 2007 | viability, % at 10 µM (by protocol) | 86,000 compounds, 1.1% hits | CellTiter-Glo luminescence, 72 h; stronger effect = lower value;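 active means viability at or below 30%; inactive means viability above 30%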;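 further: 100% = median luminescence of DMSO-only cell control wells on each plate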
PTEN del growth = growth suppression of PTEN-null HCT116, primary screen, cell-based, CellTiter-Glo. HCT116 PTEN-null viability, 60 h; stronger effect = lower value. viability, % at 10 µM. 140,000 compounds, 1.2% hits;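 active means viability at or below a set limit, 4 SD under the median of all tested compounds, cut at about 3.7% in these data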;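 further: PTEN knockout HCT116 line with beta catenin targeted HCT116 as companion control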
H69AR inhibit = proliferation blockers of H69AR lung cancer cells, primary screen, cell-based, human, 86K library. viability, % at 10 µM. 85,000 compounds, 6% hits. H69AR lung tumor viability, ATP luminescence, 72 h; stronger effect = lower value. AID 598, 2007;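 active means viability at or below 40%; inactive means viability above 40%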;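 further: multidrug resistant small cell line overexpressing MRP-1 efflux transporter; 100% = mean luminescence of untreated control wells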
HCT116 bCat-KO = primary screen for growth suppressors in beta-catenin knockout HCT116 cells (colon tumor, human); HCT116 beta-catenin knockout viability, CellTiter-Glo, 60 h; stronger effect = lower value; viability, % at 10 µM; 140,000 compounds, 1.5% hits; AID 818, 2007;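 active means viability at or under a set limit, the compound median less 4 SD, cut at about 6% in these data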;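 further: 0% = Hyamine 1622 control at 20 µM and 100% = untreated cell control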
Numbers without * were called inactive; . = not tested or not shown. The full list was thinned out, with hits kept by preference.

SMILES | Lung fibro prol | HUVEC inhibit | PTEN del growth | H69AR inhibit | HCT116 bCat-KO
COc1ccc(OC)c(/C(O)=C/C(=O)C(=O)Nc2cc(C)ccc2OC)c1 | 93 | 93 | 85 | 63 | 86
O=C(c1cccc([N+](=O)[O-])c1)N1CCCN(C(=O)c2cccc([N+](=O)[O-])c2)CC1 | . | . | 83 | . | 80
O=C(NCc1ccco1)c1ccc(COc2cc(Cl)ccc2Cl)cc1 | . | . | 91 | . | 93
COc1cccc(C2C=C(c3ccc(OC)cc3OC)Nc3nnnn32)c1 (stereo unspecified) | 62 | 64 | 9 | 15* | 10
Cc1cc(C)nc(/N=c2/ssnc2Cl)c1 | 105 | 113 | 12 | 20* | 41
Oc1ccccc1-c1cc(-c2ccc3c(c2)OCCO3)n[nH]1 | 81 | 49 | 43 | 17* | 23
COc1ccc(OC)c(Nc2ncnc3c2cnn3-c2cccc(C)c2)c1 | 61 | 51 | 26 | 23* | 25
Cc1ccc(N=Nc2c(N)[nH]n3c(=O)cc(C)nc23)cc1 | . | . | 57 | . | 44
COC(=O)c1cc(NC(=O)Cc2ccc(OC)cc2)cc(C(=O)OC)c1 | 100 | 87 | 95 | 87 | 106
O/N=C(\c1ccc(Cl)cc1Cl)c1ncc(C(F)(F)F)cc1Cl | 82 | 32 | 74 | 43 | 78
CCc1ccc2[nH]c(=O)c(CN(CCCN3CCOCC3)C(=O)Nc3ccc(F)cc3)cc2c1 | 94 | 77 | 81 | 34* | 88
O=C(COc1c(Br)cc(Br)c2cccnc12)N1CCc2ccccc2C1 | 97 | 93 | 93 | 53 | 86
CCC(C)c1ccc(OCCCCN2CCOCC2)cc1 (stereo unspecified) | 92 | 79 | 86 | 82 | 87
Cc1cc2oc(=O)cc(CN3CCN(C/C=C/c4ccccc4)CC3)c2cc1O | . | . | 2.8* | . | 2.3*
CCNc1nc(N)nc(-c2cc(Cl)ccc2O)n1 | . | . | 7 | . | 5.2*
CCOC(=O)c1c(C)oc2c1c(C(c1ccncc1)N1CCOCC1)c(O)c1ccccc12 (stereo unspecified) | 53 | 60 | 17 | 0.9* | 9
CCOC(=O)c1[nH]c(C)c(C(=O)Nc2ccc(C)c(Cl)c2)c1C | 79 | 62 | 38 | 32* | 46
COc1cc(CNC(C)(C)CO)cc(Br)c1OCc1ccc(Cl)cc1Cl | . | . | 1.6* | . | 1.3*
O=C(OCn1nnc2ccccc2c1=O)c1cc(-c2ccccc2)nc2ccccc12 | . | . | 98 | . | 95
Cc1cc(C)cc(NS(=O)(=O)c2ccc3oc(=O)ccc3c2)c1 | 96 | 92 | 56 | 103 | 71
COc1ccc(CCNC(=O)c2ccc(=O)[nH]n2)cc1OC | 96 | 96 | 113 | 89 | 102
COc1c(Cl)cnn(-c2ccc(C)cc2)c1=O | . | . | 1.1* | . | 1.2*
CC(=O)c1sc(Nc2nc(C)cc(C)n2)nc1C | 98 | 81 | 79 | 29* | 84
Cc1ccc2oc(=O)c3cnn(CC(=O)N4CCN(c5ccccc5)CC4)c3c2c1 | 96 | 83 | 77 | 75 | 77
COc1ccc(OC)c(N=CC2=C(O)CC(C)(C)CC2=O)c1 | 97 | 96 | 86 | 94 | 88
SMILES | Lung fibro prol | HUVEC inhibit | PTEN del growth | H69AR inhibit | HCT116 bCat-KO
CCn1cc(Cl)c(C(=O)N2N=C3/C(=C/c4cccs4)CCCC3C2c2cccs2)n1 (stereo unspecified) | 92 | 75 | 51 | 38* | 54
CN(C)CCNC(=O)/C(=C/c1ccc(-c2ccc(Cl)cc2)o1)NC(=O)c1ccccc1 | . | . | 0.8* | . | 0.9*
Cc1ccc(-c2nn(CC(=O)NCc3ccco3)c(=O)c3ccccc23)cc1 | 63 | 81 | 7 | 22* | 5.2*
COC(=O)C(C)Sc1nc2c(c(-c3ccc(OC)cc3)c1C#N)-c1ccccc1C2=O (stereo unspecified) | 88 | 55 | . | 34* | .
COc1cc(/C=N/NC(=O)CC23CC4CC(CC(C4)C2)C3)cc(Br)c1OCC(=O)N(C)C | . | . | 62 | . | 66
CCCCc1ccc(-c2csc(/C(C#N)=C\c3ccc(C)o3)n2)cc1 | . | . | 87 | . | 95
Cc1ccc(-n2c3c(c(=O)[nH]c2=O)C(NS(=O)(=O)c2ccc(Cl)cc2)(C(F)(F)F)C(=O)N3)cc1 (stereo unspecified) | . | . | 86 | . | 86
O=C(COC(=O)CNS(=O)(=O)c1c(Cl)cccc1Cl)Nc1cccnc1Cl | . | . | 102 | . | 93
CC(C)(C)NC(=O)c1cnn2c1NC(c1ccc(F)cc1)CC2C(F)(F)F (stereo unspecified) | 33* | 98 | 99 | 67 | 94
CC(=O)Nc1cccc(Oc2cc(C#N)c(C#N)cc2N2CCCCCC2)c1 | 90 | 70 | 76 | 32* | 69
O=c1c(Cl)c(Nc2cccc(Cl)c2)cnn1-c1nc2ccccc2s1 | . | . | 71 | . | 77
CCCOCCOC(=O)c1[nH]c2c(c1C)C(=O)CC(c1cc(OC)ccc1OC)C2 (stereo unspecified) | 63 | 45 | 18 | 19* | 12
COc1cccc(NC(=O)CCc2nc(-c3ccccc3F)no2)c1 | 100 | 82 | 109 | 89 | 104
c1ccc(C2CC(c3ccccc3)n3c(nc4ccccc43)N2)cc1 (stereo unspecified) | . | . | 72 | . | 76
CCOc1cc(S(=O)(=O)N2CCC(Cc3ccccc3)CC2)c(OCC)cc1-n1cnnn1 | 98 | 92 | 88 | 84 | 92
Cc1ccccc1OCC(=O)N/N=C/c1cccn1C | 94 | 96 | 88 | 90 | 81
CC1=NOC(=O)/C1=C\c1ccc(-c2cccc(Cl)c2)o1 | 8.0* | 42 | 3.7* | 1.1* | 1.1*
O=C(CCNC(=O)c1ccc(Cl)cc1)Nc1c(F)c(F)cc(F)c1F | . | . | 90 | . | 85
C=C(C)COc1ccc(-c2n[nH]c(C)c2-c2ccc(Br)cc2)c(O)c1 | 32* | 3.8* | 30 | 6.6* | 21
O=C(c1cc(Cl)ccc1[N+](=O)[O-])N1CCc2ccccc2C1 | . | . | 104 | . | 92
O=C(c1ccc2c(c1)N(Cc1ccccc1)C(=O)c1ccccc1S2)N1CCCC1 | 96 | 102 | 83 | 29* | 87
COC(=O)CSC1=C(C#N)C(=O)NC(c2ccccc2)S1 (stereo unspecified) | 7.4* | 28* | 95 | 1.3* | 91
Cc1nn(Cc2cccc(C(=O)N3CCCC(C)C3)c2)c(C)c1[N+](=O)[O-] (stereo unspecified) | . | . | 79 | . | 79
NC(=O)c1c(NC(=O)CSc2nnc(Cc3ccccc3)n2Cc2ccco2)sc2c1CCC2 | 85 | 79 | 73 | 5.6* | 78
O=c1cc(CO)oc(C(Nc2ccccn2)c2cccc(F)c2)c1O (stereo unspecified) | 97 | 102 | 113 | 91 | 102
SMILES | Lung fibro prol | HUVEC inhibit | PTEN del growth | H69AR inhibit | HCT116 bCat-KO
CC(=O)NC(Cc1ccccc1)C(=O)OCC(=O)c1ccc(F)cc1 (stereo unspecified) | . | . | 93 | . | 89
O=C(Cn1cnc2sc(-c3ccccc3)cc2c1=O)NCc1ccco1 | 68 | 54 | 45 | 26* | 49
Cc1ccc2oc(=O)c3cnn(CC(=O)Nc4cc(-c5cccc(F)c5)no4)c3c2c1 | . | . | 98 | . | 103
COc1ccc(Br)cc1CNC(C)c1ccccc1 (stereo unspecified) | . | . | 74 | . | 74
Cc1ccc(F)cc1NC(=O)C12CC3CC(C1)CC(n1cnc([N+](=O)[O-])n1)(C3)C2 | . | . | 62 | . | 66
COc1ccc(OC)c(NC(=O)C2CCCN(S(=O)(=O)c3cccc4nsnc34)C2)c1 (stereo unspecified) | 93 | 86 | 85 | 40* | 96
